≈ marks a conversion by molar mass, not a printed value.
Legend:
[1] = Inhibition of Hepatitis C virus genotype 1a full length NS3/2K-NS4A protease using Ac-DED(Edans)EEAbupsi[COO]ASK(Dabcyl)-NH2 as substrate incubated for 10 mins prior to substrate addition by FRET analysis; set-up: species or system Hepatitis C virus subtype 1a
in vitro = conditions: human
[2] = Half life in human liver microsomes at 1 uM after 5 mins by LC/MS/MS analysis
NS3 protease [3] = target: NS3 protease (Hepacivirus C, UniProt C1KIQ2, D168V); experiment: Inhibition of Hepatitis C virus genotype 1a full length NS3/2K-NS4A protease D168V mutant using Ac-DED(Edans)EEAbupsi[COO]ASK(Dabcyl)-NH2 as substrate incubated for 10 mins prior to substrate addition by FRET analysis; set-up: species or system Hepatitis C virus subtype 1a
Procedure, shortened: (§1)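 Ki (nM ± SD) determined against each resistant NS3/4A protease variant. A vitality value was calculated for each variant as V = [Ki × (kcat/Km)]variant / [Ki × (kcat/Km)]wild-type, normalising for the effect of the substitution on catalytic efficiency.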

[4] = Apparent permeability from apical to basolateral side of human Caco2 cells at 10 uM; conditions: Caco-2
NS3 protease [5] = target: NS3 protease (Hepacivirus C, UniProt C1KIQ2, R155K); experiment: Inhibition of Hepatitis C virus genotype 1a full length NS3/2K-NS4A protease R155K mutant using Ac-DED(Edans)EEAbupsi[COO]ASK(Dabcyl)-NH2 as substrate incubated for 10 mins prior to substrate addition by FRET analysis; set-up: species or system Hepatitis C virus subtype 1a; procedure, shortened: as §1
Hepatitis C virus = experiment: Antiviral activity against Hepatitis C virus genotype 1b infected in human HuH7 cells by subgenomic replicon-based luciferase assay; format: functional, organism-based, Hepacivirus hominis; conditions: Huh-7
Procedure, shortened: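 Huh-7 replicon cell line carrying a subgenomic HCV genotype 1b RNA replicon with a firefly luciferase reporter; replicon inhibition read by luciferase signal and reported as EC50.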

NS3 protease [6] = target: NS3 protease (Hepacivirus C, UniProt C1KIQ2, A156T); experiment: Inhibition of Hepatitis C virus genotype 1a full length NS3/2K-NS4A protease A156T mutant using Ac-DED(Edans)EEAbupsi[COO]ASK(Dabcyl)-NH2 as substrate incubated for 10 mins prior to substrate addition by FRET analysis; set-up: species or system Hepatitis C virus subtype 1a; procedure, shortened: as §1
[7] = Cytotoxicity against human HuH7 cells; format: cell-based, Huh-7
[8] = Solubility of the compound in phosphate buffered saline at pH 7.4 after 1 hr by LC-MS/MS analysis

NS3 protease (Hepacivirus C, UniProt C1KIQ2, D168V), sequence (C1KIQ2 entry or part of it D168V): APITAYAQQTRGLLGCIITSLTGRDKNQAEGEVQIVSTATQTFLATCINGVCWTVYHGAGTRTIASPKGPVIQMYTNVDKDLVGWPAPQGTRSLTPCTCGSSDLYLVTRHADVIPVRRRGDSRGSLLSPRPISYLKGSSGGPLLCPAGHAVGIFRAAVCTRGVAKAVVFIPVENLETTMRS
NS3 protease (Hepacivirus C, UniProt C1KIQ2, R155K), sequence (C1KIQ2 entry or part of it R155K): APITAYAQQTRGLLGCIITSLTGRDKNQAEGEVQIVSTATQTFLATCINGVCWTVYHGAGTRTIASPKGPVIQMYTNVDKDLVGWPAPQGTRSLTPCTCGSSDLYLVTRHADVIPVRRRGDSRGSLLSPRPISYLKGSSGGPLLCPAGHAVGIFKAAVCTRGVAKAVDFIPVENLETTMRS
NS3 protease (Hepacivirus C, UniProt C1KIQ2, A156T), sequence (C1KIQ2 entry or part of it A156T): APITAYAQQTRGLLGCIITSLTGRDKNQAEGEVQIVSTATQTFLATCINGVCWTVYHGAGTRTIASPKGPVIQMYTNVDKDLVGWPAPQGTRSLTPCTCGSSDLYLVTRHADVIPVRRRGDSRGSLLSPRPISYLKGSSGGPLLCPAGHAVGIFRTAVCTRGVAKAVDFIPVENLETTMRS

With `CCC[C@H](NC(=O)[C@@H]1[C@H]2CCC[C@H]2CN1C(=O)[C@@H](NC(=O)[C@@H](NC(=O)c1cnccn1)C1CCCCC1)C(C)(C)C)C(=O)C(=O)NC1CC1` the Ki [1] was 40 nM.
Molecule `COc1ccc2c(O[C@@H]3C[C@H]4C(=O)N[C@]5(C(=O)O)C[C@H]5/C=C\CCCCC[C@H](NC(=O)OC5CCCC5)C(=O)N4C3)cc(-c3csc(NC(C)C)n3)nc2c1` has a Ki [1] of 300 nM.
In the case of `C=CCCCS(=O)(=O)NC(=O)c1ccc(NC(=O)C(NC(=O)OC(C)(C)C)c2ccc(Oc3cc(OC)nc(-c4ccccc4)n3)c(C=C)c2)cc1` (configuration not stated), the Ki [1] is reported as 220 nM.
With `C=Cc1cc(C(N)C(=O)Nc2cccc(C(=O)NS(=O)(=O)c3ccc(C(F)(F)F)cc3)c2)ccc1Oc1cc(OC)nc(-c2ccccc2)n1` (configuration not stated) the Ki [1] was 1200 nM.
`C=Cc1cc(C(NC(=O)NC(C)(C)C)C(=O)Nc2cccc(C(=O)NS(=O)(=O)c3ccc(C(F)(F)F)cc3)c2)ccc1Oc1cc(OC)nc(-c2ccccc2)n1` (configuration not stated) gave a microsomal CLint at 5 min, 1 µM (in vitro; liver microsomes) of 7 µL/min/mg, a half-life at 5 min, 1 µM ([2]; liver microsomes) of 3.23 h and a Ki [1] of 140 nM.
`C=Cc1cc(C(NC(C)=O)C(=O)Nc2cccc(C(=O)NS(=O)(=O)c3ccc(C(F)(F)F)cc3)c2)ccc1Oc1cc(OC)nc(-c2ccccc2)n1` (configuration not stated) showed a Ki [1] of 700 nM.
`C=Cc1cc(C(NC(=O)N2CCOCC2)C(=O)Nc2cccc(C(=O)NS(=O)(=O)c3ccc(C(F)(F)F)cc3)c2)ccc1Oc1cc(OC)nc(-c2ccccc2)n1` (configuration not stated) gave a Ki [1] of 590 nM.
With `C=Cc1cc(C(NC(=O)c2cccnc2)C(=O)Nc2cccc(C(=O)NS(=O)(=O)c3ccc(C(F)(F)F)cc3)c2)ccc1Oc1cc(OC)nc(-c2ccccc2)n1` (configuration not stated) the Ki [1] was 240 nM.
`C=Cc1cc(C(NC(=O)OC2CCCC2)C(=O)Nc2cccc(C(=O)NS(=O)(=O)c3ccc(C(F)(F)F)cc3)c2)ccc1Oc1cc(OC)nc(-c2ccccc2)n1` (configuration not stated) showed a Ki [1] of 72 nM.
Work on `C=Cc1cc(C(NC(=O)OC2CCCC2)C(=O)Nc2ccc(C(=O)NS(=O)(=O)c3ccc(C(F)(F)F)cc3)cc2)ccc1Oc1cc(OC)nc(-c2ccccc2)n1` (configuration not stated) yielded a Ki [1] of 55 nM.
Molecule `C=CCCCS(=O)(=O)NC(=O)c1cccc(NC(=O)C(NC(=O)OC2CCCC2)c2ccc(Oc3cc(OC)nc(-c4ccccc4)n3)c(C=C)c2)c1` (configuration not stated) has a Ki [1] of 130 nM.
Work on `C=Cc1cc([C@H](NC(=O)[C@@H](NC(=O)OC(C)(C)C)C(C)(C)C)C(=O)Nc2cccc(C(=O)NS(=O)(=O)c3ccc(C(F)(F)F)cc3)c2)ccc1Oc1cc(OC)nc(-c2ccccc2)n1` yielded a Ki (NS3 protease [3]) of 110 nM, a microsomal CLint at 5 min, 1 µM (in vitro; liver microsomes) of 80 µL/min/mg and a Papp A→B at 10 µM [4] of 9.7 ×10⁻⁶ cm/s. The Ki (NS3 protease [5]) was 210 nM, the EC50 (Hepatitis C virus) was greater than 50000 nM and the Ki (NS3 protease [6]) was 53 nM. It also gave a half-life at 5 min, 1 µM ([2]; liver microsomes) of 0.283 h, a CC50 [7] of no less than 50000 nM and a solubility at 1 h [8] of 43 µM (≈ 39.4 µg/mL). The Ki [1] was 24 nM.
Work on `C=Cc1cc([C@H](NC(=O)[C@@H](NC(=O)OC(C)(C)C)C(C)(C)C)C(=O)Nc2ccc(C(=O)NS(=O)(=O)c3ccc(C(F)(F)F)cc3)cc2)ccc1Oc1cc(OC)nc(-c2ccccc2)n1` yielded a Ki [1] of 30 nM.
`C=Cc1cc([C@@H](NC(=O)[C@@H](NC(=O)OC(C)(C)C)C(C)(C)C)C(=O)Nc2ccc(C(=O)NS(=O)(=O)c3ccc(C(F)(F)F)cc3)cc2)ccc1Oc1cc(OC)nc(-c2ccccc2)n1` gave a Ki [1] of 30 nM.
Work on `C=CCCCS(=O)(=O)NC(=O)c1ccccc1NC(=O)[C@@H](NC(=O)[C@@H](NC(=O)OC(C)(C)C)C(C)(C)C)c1ccc(Oc2cc(OC)nc(-c3ccccc3)n2)c(C=C)c1` yielded a Ki [1] of 26 nM.
`C=CCCCS(=O)(=O)NC(=O)c1ccccc1NC(=O)[C@H](NC(=O)[C@@H](NC(=O)OC(C)(C)C)C(C)(C)C)c1ccc(Oc2cc(OC)nc(-c3ccccc3)n2)c(C=C)c1` gave a Ki [1] of 33 nM.
With `C=CCCCS(=O)(=O)NC(=O)c1cccc(NC(=O)[C@@H](NC(=O)[C@@H](NC(=O)OC(C)(C)C)C(C)(C)C)c2ccc(Oc3cc(OC)nc(-c4ccccc4)n3)c(C=C)c2)c1` the Ki [1] was 88 nM.
For `C=CCCCS(=O)(=O)NC(=O)c1cccc(NC(=O)[C@H](NC(=O)[C@@H](NC(=O)OC(C)(C)C)C(C)(C)C)c2ccc(Oc3cc(OC)nc(-c4ccccc4)n3)c(C=C)c2)c1`, the Ki [1] was 100 nM.
Molecule `C=CCCCS(=O)(=O)NC(=O)c1ccc(NC(=O)[C@@H](NC(=O)[C@@H](NC(=O)OC(C)(C)C)C(C)(C)C)c2ccc(Oc3cc(OC)nc(-c4ccccc4)n3)c(C=C)c2)cc1` has a Ki [1] of 96 nM.
In the case of `C=CCCCS(=O)(=O)NC(=O)c1ccc(NC(=O)[C@H](NC(=O)[C@@H](NC(=O)OC(C)(C)C)C(C)(C)C)c2ccc(Oc3cc(OC)nc(-c4ccccc4)n3)c(C=C)c2)cc1`, the Ki [1] is reported as 110 nM.
Work on `C=Cc1cc(C(NC(=O)OC(C)(C)C)C(=O)Nc2ccccc2C(=O)NS(=O)(=O)c2ccc(C(F)(F)F)cc2)ccc1Oc1cc(OC)nc(-c2ccccc2)n1` (configuration not stated) yielded a microsomal CLint at 5 min, 1 µM (in vitro; microsomes) of 16 µL/min/mg, a Papp A→B at 10 µM [4] of 4 ×10⁻⁶ cm/s and a half-life at 5 min, 1 µM ([2]; microsomes) of 1.47 h. It also gave a solubility at 1 h [8] of 5 µM (≈ 4.02 µg/mL) and a Ki [1] of 240 nM.
Molecule `C=Cc1cc(C(NC(=O)OC(C)(C)C)C(=O)Nc2cccc(C(=O)NS(=O)(=O)c3ccc(C(F)(F)F)cc3)c2)ccc1Oc1cc(OC)nc(-c2ccccc2)n1` (configuration not stated) has a Ki (NS3 protease [3]) of 180 nM, a microsomal CLint at 5 min, 1 µM (in vitro; liver microsomes) of 12 µL/min/mg and a Papp A→B at 10 µM [4] of 1 ×10⁻⁶ cm/s. The Ki (NS3 protease [5]) was 580 nM, the EC50 (Hepatitis C virus) was 27500 nM and the Ki (NS3 protease [6]) was 110 nM. The half-life at 5 min, 1 µM ([2]; liver microsomes) was 1.95 h, the CC50 [7] was no less than 50000 nM and the Ki [1] was 58 nM.
Molecule `C=Cc1cc(C(NC(=O)OC(C)(C)C)C(=O)Nc2ccc(C(=O)NS(=O)(=O)c3ccc(C(F)(F)F)cc3)cc2)ccc1Oc1cc(OC)nc(-c2ccccc2)n1` (configuration not stated) has a microsomal CLint at 5 min, 1 µM (in vitro; liver microsomes) of 25 µL/min/mg, a half-life at 5 min, 1 µM ([2]; liver microsomes) of 0.917 h and a Ki [1] of 46 nM.
Work on `C=CCCCS(=O)(=O)NC(=O)c1ccccc1NC(=O)[C@@H](NC(=O)OC(C)(C)C)c1ccc(Oc2cc(OC)nc(-c3ccccc3)n2)c(C=C)c1` yielded a microsomal CLint at 5 min, 1 µM (in vitro; microsomes) of 66 µL/min/mg, a Papp A→B at 10 µM [4] of 1 ×10⁻⁶ cm/s and a half-life at 5 min, 1 µM ([2]; microsomes) of 0.35 h. It also gave a solubility at 1 h [8] of 101 µM (≈ 73.5 µg/mL) and a Ki [1] of 190 nM.
`C=CCCCS(=O)(=O)NC(=O)c1cccc(NC(=O)C(NC(=O)OC(C)(C)C)c2ccc(Oc3cc(OC)nc(-c4ccccc4)n3)c(C=C)c2)c1` (configuration not stated) gave a Ki [1] of 210 nM.
Molecule `C=Cc1cc([C@H](NC(=O)[C@@H](NC(=O)OC(C)(C)C)C(C)(C)C)C(=O)Nc2ccccc2C(=O)NS(=O)(=O)c2ccc(C(F)(F)F)cc2)ccc1Oc1cc(OC)nc(-c2ccccc2)n1` has a Ki [1] of 45 nM.
`C=CCCCS(=O)(=O)NC(=O)c1ccccc1NC(=O)C(NC(=O)[C@@H](NC(=O)OC(C)(C)C)C(C)(C)C)c1ccc(Oc2cc(OC)nc(-c3ccccc3)n2)c(C=C)c1` (mixture of isomers) showed an EC50 (Hepatitis C virus) of 12500 nM and a CC50 [7] of no less than 50000 nM.

— ChEMBL document CHEMBL3124859, “Novel Peptidomimetic Hepatitis C Virus NS3/4A Protease Inhibitors Spanning the P2-P1' Region” (ACS Med Chem Lett, 2014)
